We go through 3 substances from ChEMBL document CHEMBL4145677, “Insights into the Mechanism of Antimicrobial Activity of Seven-Residue Peptides” (J Med Chem, 2018).

Activity calls are given as the source filed them. The calls are words filed in the database; no cut-off is given here.

The test system of one data set is Erythrocyte. The experiment in a line: Hemolytic activity in human erythrocytes at 1 to 200 uM after 4 hrs by. The data set is classed as ADME, cell-based. A digest of the protocol: (§1)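 Fresh EDTA-anticoagulated human blood; erythrocytes washed thrice in PBS pH 7.4, 2×10^8 cells/mL, mixed with equal volume of peptide up to 200 µM, shaken at 310K for 1 h and 4 h. Supernatant absorbance at 414 nm measured, normalized to 2% Triton X-100 as 100% lysis; triplicates.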

The subject of data set [1] is Lipid bilayer. Put plainly: Induction of cell permeabilization in calcein-entrapped 3:1 DOPE/DOPG large unilamellar vesicles at 1 to 50 uM by calcein leakage assay. The procedure, abridged: (§2)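 LUVs of DOPE/DOPG 3:1 loaded with 70 mM calcein in 10 mM Tris pH 7.4, extruded through 100-nm filters, free dye removed by spin column. Liposomes at 20 µM in 10 mM Tris, 100 mM NaCl pH 7.4, 298K. Peptide added stepwise; emission at 520 nm read 5 min after each addition. Leakage = (F−Fo)/(FT−Fo)×100, with 0.1% Triton X-100 as FT; triplicates.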

The nature of data set [2]: Binding affinity to SDS micelle in presence of MnCl2 by PRE NMR spectroscopy.
For data set [3], the system named is Cryptococcus neoformans. Put plainly: Antimicrobial activity against Cryptococcus neoformans var. grubii incubated for 4 hrs by microdilution broth assay. In kind it is functional. A digest of the protocol: (§3)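 Yeasts grown in YPDU at 301K. Mid-log cells washed thrice and resuspended in 10 mM phosphate buffer pH 7.4 at 10^5 CFU/mL. Exposed to peptide 1–100 µM for 4 h at 301K, then medium added and grown overnight with shaking. Growth read at A630, normalized to 10 µM polymyxin B control. MIC90% is the concentration giving 90% growth inhibition; triplicates.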

The subject of data set [4] is Escherichia coli. Put plainly: Induction of bacteriolysis in Escherichia coli DH5[alpha] assessed as induction of dents and membrane blebbing at 1 times MIC90 by scanning electron microscopy. The data set is classed as functional, organism-based.
Data set [5] concerns HEK293. Put plainly: Toxicity in HEK293 cells assessed as reduction in cell viability at =>100 uM incubated for 24 hrs by MTT assay. In kind it is cell-based. The note with it: human, hek293, 24 h. The procedure, abridged: (§4)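 HEK-293 cells kept in DMEM with 10% FBS and 1% penicillin/streptomycin, 310K, 5% CO2. Seeded at 10^4 cells/well and grown overnight, then exposed to peptide 0–100 µM for 24 h. MTT at 0.3 mg/mL for 3 h, formazan dissolved in DMSO, read at 570 nm; triplicates.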

Data set [6] concerns Escherichia coli. Put plainly: Induction of bacteriolysis in Escherichia coli DH5[alpha] assessed as induction of intracellular material leakage at 1 to 5 times MIC90 by scanning electron microscopy. In kind it is functional, organism-based.
For data set [7], the system named is Cryptococcus neoformans. Put plainly: Induction of cell membrane permeabilization in Cryptococcus neoformans var. grubii assessed as release of metabolites at 0.5 mM by […] cell NMR spectroscopy. In kind it is functional, organism-based.
Data set [8] relates to Cryptococcus neoformans. Put plainly: Induction of cell membrane permeabilization in Cryptococcus neoformans var. grubii at 0.5 mM by […] cell NMR spectroscopy. In kind it is functional, organism-based.
A further data set has as its system Salmonella typhi. The experiment in a line: Antimicrobial activity against Salmonella typhi Ty2 incubated for 4 hrs by microdilution broth assay. The data set is classed as functional, Salmonella enterica subsp. enterica serovar Typhi str. Ty2. Conditions: Salmonella enterica. A general note: Broth dilution looks for growth in wells or tubes with falling amounts of substance.

For data set [9], the system named is Escherichia coli. The experiment in a line: Antimicrobial activity against Escherichia coli DH5[alpha] incubated for 4 hrs by microdilution broth assay. The data set is classed as functional. The procedure, abridged:
(§5)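 Bacteria grown in nutrient broth at 310K. Mid-log cells washed thrice and resuspended in 10 mM phosphate buffer pH 7.4 at 10^5 CFU/mL. Exposed to peptide 1–100 µM for 4 h at 310K, then medium added and grown overnight with shaking. Growth read at A630, normalized to 10 µM polymyxin B control. MIC90% is the concentration giving 90% growth inhibition; triplicates.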

The subject of data set [10] is Candida albicans. Put plainly: Antimicrobial activity against Candida albicans incubated for 4 hrs by microdilution broth assay. In kind it is functional. The procedure, abridged:
as §3

Data set [11] is described as follows: Binding affinity to SDS by circular dichroism spectroscopy. The procedure, abridged: (§6)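 Far-UV CD, 250–190 nm, 1-mm quartz cuvette, 100 nm/min, 0.5 nm interval, 3 scans averaged, 298K. Peptide at 25 µM final in deionized water or with 30 mM SDS or DPC micelles.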
Data set [12] deals with HEK293. Put plainly: Toxicity in HEK293 cells assessed as reduction in cell viability at 2 to 100 uM incubated for 24 hrs by MTT assay. In kind it is cell-based. The note with it: human, hek293, 24 h. The procedure, abridged: as §4
Data set [13] has as its system Lipid bilayer. Put plainly: Induction of cell permeabilization in calcein-entrapped 3:1 DOPE/DOPG large unilamellar vesicles at 30 uM by calcein leakage assay. The procedure, abridged: as §2
The nature of data set [14]: Binding affinity to DPC micelle by circular dichroism spectroscopy. A digest of the protocol: as §6
The test system of data set [15] is Escherichia coli. Put plainly: Induction of bacteriolysis in Escherichia coli DH5[alpha] assessed as induction of cell wall shrinkage at 1 to 5 times MIC90 by scanning electron microscopy. The data set is classed as functional, organism-based.
The test system of data set [16] is Cryptococcus neoformans. The experiment in a line: Antimicrobial activity against Cryptococcus neoformans var. grubii assessed as induction of microbial killing in presence of 150 mM NaCl measured after overnight recovery by microdilution broth assay. In kind it is functional. A digest of the protocol:
(§7)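 Washed mid-log cells in 10 mM phosphate buffer pH 7.4 with 150 mM NaCl, 10^5 CFU/mL; C. albicans grown in YPDU. Peptide 1–100 µM, 4 h at 301K, then medium added and grown overnight with shaking; A630 read. Polymyxin B 10 µM positive control; percent killing reported as MIC50%; triplicates.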

Data set [17] has as its system Candida albicans. Put plainly: Antimicrobial activity against Candida albicans assessed as induction of microbial killing in presence of 150 mM NaCl measured after overnight recovery by microdilution broth assay. The data set is classed as functional. A digest of the protocol:
as §7

Data set [18] can be described thus: Binding affinity to DPC micelle in presence of MnCl2 by PRE NMR spectroscopy.
Data set [19] deals with Lipid bilayer. Put plainly: Induction of cell permeabilization in calcein-entrapped 3:1 DOPE/DOPG large unilamellar vesicles by calcein leakage assay. The procedure, abridged: as §2
In data set [20] the test system is Cryptococcus neoformans. Put plainly: Induction of cell death in Cryptococcus neoformans var. grubii at 0.5 mM after 1 hr by […] cell NMR spectroscopy. The data set is classed as functional, organism-based.
The subject of data set [21] is Lipid bilayer. The experiment in a line: Induction of cell permeabilization in calcein-entrapped 3:1 DOPE/DOPG large unilamellar vesicles at 50 uM measured over period of 7200 secs by calcein leakage assay. A digest of the protocol:
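Calcein-loaded 3:1 DOPE/DOPG LUVs, 20 µM in 10 mM Tris, 100 mM NaCl pH 7.4, exposed to 50 µM peptide. Emission at 520 nm followed over time at 298K, with a liposome-only control monitored for 2 h.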

A short description of data set [22]: Hemolytic activity in human erythrocytes assessed as heme release at 1 to 200 uM after 4 hrs by. In kind it is ADME, cell-based, Erythrocyte. The note with it: read-out: Activity. A digest of the protocol: as §1
In data set [23] the test system is Escherichia coli. Put plainly: Induction of bacteriolysis in Escherichia coli DH5[alpha] assessed as induction of distorted cell morphology at 1 times MIC90 by scanning electron microscopy. In kind it is functional, organism-based.
In another data set the test system is Pseudomonas aeruginosa. The experiment in a line: Antimicrobial activity against Pseudomonas aeruginosa incubated for 4 hrs by microdilution broth assay. In kind it is functional. The procedure, abridged: as §5
Data set [24] can be described thus: Binding affinity to d25-SDS micelles by 1H NMR spectroscopy.
Data set [25] relates to Escherichia coli. Put plainly: Induction of bacteriolysis in Escherichia coli DH5[alpha] assessed as induction of non-uniform cell debris with leaked intracellular material at 5 times MIC90 by scanning electron microscopy. The data set is classed as functional, organism-based.
For another data set, the system named is Staphylococcus aureus. The experiment in a line: Antimicrobial activity against Staphylococcus aureus incubated for 4 hrs by microdilution broth assay. In kind it is functional. A digest of the protocol: as §5
For a further data set, the system named is Klebsiella pneumoniae. The experiment in a line: Antimicrobial activity against Klebsiella pneumoniae incubated for 4 hrs by microdilution broth assay. The data set is classed as functional. The procedure, abridged: as §5
For data set [26], the system named is Cryptococcus neoformans. Put plainly: Induction of cell death in Cryptococcus neoformans var. grubii at 0.5 mM after 2 hrs by […] cell NMR spectroscopy. The data set is classed as functional, organism-based.
For data set [27], the system named is Cryptococcus neoformans. Put plainly: Induction of cell membrane permeabilization in Cryptococcus neoformans var. grubii at 0.5 mM after 2 hrs by […] cell NMR spectroscopy. In kind it is functional, organism-based.
Data set [28] has as its system Cryptococcus neoformans. Put plainly: Induction of cell membrane permeabilization in Cryptococcus neoformans var. grubii assessed as release of metabolites at 0.5 mM after 2 hrs by […] cell NMR spectroscopy. In kind it is functional, organism-based.
Data set [29] relates to Escherichia coli. Put plainly: Induction of bacteriolysis in Escherichia coli DH5[alpha] assessed as induction of morphological changes at 100 uM by scanning electron microscopy. In kind it is functional, organism-based.

What is called MIC90 is the lowest concentration that inhibits either 90% of growth or 90% of the strains tested, depending on the study. Higher therefore signals weaker potency. Usually MIC50 stands for an inhibitory concentration at the 50% level, which refers to growth in some studies and to a panel of isolates in others.

For H-LRWLRRL-NH2, the Activity entry with Erythrocyte is “Non-Toxic”; in the data set on Lipid bilayer [1], 57%; with HEK293 [5], below 10%; in the data set on HEK293 [12], “Non-Toxic”; in the data set on Lipid bilayer [13], 45%; in the data set on Lipid bilayer [19], “Dose-dependent effect”. The result in data set [2], in data set [11], in data set [14] and in data set [18] was inactive. For the same substance, the MIC90 against Cryptococcus neoformans [3] worked out at 15 µM; against Salmonella typhi, 7.5 µM; against Escherichia coli [9], 10 µM; with Candida albicans [10], 50 µM; in the data set with Pseudomonas aeruginosa it was 10 µM; against Staphylococcus aureus, 50 µM. In the data set on Klebsiella pneumoniae, this substance came in with an MIC90 of 15 µM. The result with Escherichia coli [4], in the data set with Escherichia coli [6], in the data set with Cryptococcus neoformans [7], with Cryptococcus neoformans [8], in the data set on Escherichia coli [15] and in the data set with Cryptococcus neoformans [20] was Active. Moreover, the outcome (in the data set with Lipid bilayer [21]; with Escherichia coli [23]; in [24]; in the data set with Escherichia coli [25]) was Active. Besides, the MIC50 in the data set with Cryptococcus neoformans [16] and with Candida albicans [17] was 25 µM throughout. Besides, in data set [22], the hemolysis at 4 h, up to 200 µM is below 10%.

H-LKWLKKL-NH2: the Activity result in the data set on Erythrocyte is “Non-Toxic”; with Lipid bilayer [1], 37%; in the data set on HEK293 [5] it was below 10%; in the data set with HEK293 [12], “Non-Toxic”; in the data set with Lipid bilayer [13], 27%; in the data set with Lipid bilayer [19], “Dose-dependent effect”. Further, the outcome (in data set [2]; with Escherichia coli [4]; with Escherichia coli [6]; in the data set on Cryptococcus neoformans [7]; with Cryptococcus neoformans [8]; in the data set with Escherichia coli [15]) was Active. In addition, the result (with Cryptococcus neoformans [20]; in the data set with Escherichia coli [23]; in [24]; with Escherichia coli [25]) was Active. Further, the MIC90 with Cryptococcus neoformans [3] was 25 µM; against Salmonella typhi, 15 µM; against Escherichia coli [9], 50 µM; against Candida albicans [10] it was 50 µM; against Pseudomonas aeruginosa, 50 µM; against Staphylococcus aureus, 50 µM. In addition, the MIC90 against Klebsiella pneumoniae was 50 µM. The result in data set [11], in data set [14] and in [18] was inactive. The MIC50 in the data set on Cryptococcus neoformans [16] and in the data set on Candida albicans [17] was 50 µM in each case. In addition, the hemolysis at 4 h, up to 200 µM in data set [22] was below 10%.

On to H-LKLLRKL-OH, for which the result in the data set with Cryptococcus neoformans [26], in the data set on Cryptococcus neoformans [27], in the data set with Cryptococcus neoformans [28] and in the data set on Escherichia coli [29] was inactive.
